This is one part of a sample in which hits are shown more often than they occur.
ALR H2O2 inh – human ALR oxidase inhibition via reduced H2O2; purified ALR, DTT oxidation, H2O2 HRP-luminol luminescence; inhibition, % (concentration not given with the values); P55789; 290,000 compounds, 3.8% hits;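 active = mean replicate inhibition above about 79%, with every replicate also reaching it, limit read from the data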
Target sequence (P55789 whole entry, looked up): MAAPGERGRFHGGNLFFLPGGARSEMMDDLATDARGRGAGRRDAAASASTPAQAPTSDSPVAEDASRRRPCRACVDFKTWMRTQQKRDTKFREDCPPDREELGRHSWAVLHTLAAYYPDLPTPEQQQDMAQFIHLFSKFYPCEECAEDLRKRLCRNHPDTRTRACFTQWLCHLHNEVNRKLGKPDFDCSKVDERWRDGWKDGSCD
T cell modulator – T cell immune modulators affecting CD8 T cell-vesicle binding. 2C CD8+ T cell-vesicle binding, flow cytometry; stronger effect = lower value. AID 2052. response (vesicle binding), % at 7 µM. 330,000 compounds, 0.068% hits;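 active = response, share of CD8 T cells binding vesicles, and their 90th percentile fluorescence all below set limits, cut at about 80% in these data, passing the limit was not always enough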;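 also: values below 100% mean blocked vesicle binding to the CD8+ T cells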
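System: murine 2C transgenic CD8+ T lymphocytes; also added: QL9-loaded Drosophila micro-vesicles; times: binding 1.5 h at 37 °C; measured by: flow cytometry, PE anti-B7-1 (FL2) versus Alexa647 anti-CD8 (FL8), PFA-fixed; control set: Peptide-free naked vesicles (low) and QL9 vesicles with 0.7% DMSO vehicle (high)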
N-glyco inh – N-linked glycosylation inhibition; reporter increase, % at 12.5 µM; D54 ERlucT glycosylation luciferase reporter, 24 h; percent of 100 nM tunicamycin response; 360,000 compounds, 0.23% hits;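 active = mean luciferase reporter signal, scaled so untreated is 0 and the glycosylation-blocking control 100, at or above a set limit in every replicate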;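 also: luciferase carries N-glycosylation sites so blocking glycosylation raises the light; 0% = median of neutral control wells and 100% = median of 100 nM tunicamycin wells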
Numbers without * were called inactive; nt = no result shown.

SMILES	ALR H2O2 inh	T cell modulator	N-glyco inh
Cc1nn(C)c(C(=O)Sc2cccc(Cl)c2)c1[N+](=O)[O-]	98*	464	11
O=C1CSC(c2ccccc2)N1c1ccc(F)cc1F (stereo not given)	-8	287	-1
CC(C)Cc1nnc(NC(=O)C2CCCN(C(=O)c3ccc(Cl)cc3)C2)s1 (stereo not given)	nt	nt	7
CSc1ccc2c(c1)C(N1CCN(C)CC1)Cc1ccc(F)cc1S2 (stereo not given)	3	953	-9
CCOC(=O)c1cc(C#N)c(SCC(N)=O)[nH]c1=O	-17	248	1
Cc1cc(SCC(=O)N/N=C/c2ccc(O)c(O)c2)nc2ccccc12	nt	158	-4
CC(C)c1ccc(NC(=O)CSc2nc(=O)n(CCN3CCOCC3)c3c2CCC3)cc1	99*	260	-2
COc1ccc(CNC(=O)CN(C(=O)c2csnn2)c2ccccc2F)cc1	-26	439	0
NNc1nc2ccc(F)cc2s1	99*	240	0
Cc1cc(-c2n[nH]c(=S)o2)c(C)n1-c1ccccc1	95*	780	nt
COc1ccc(CCn2c(C)cc(C(=O)COC(=O)c3ccc(NC(=O)CC#N)cc3)c2C)cc1	-14	393	-3
Cc1cccc(C(=O)NCC(=O)NC2CCC(C)CC2)c1 (stereo not given)	-5	180	0
Cc1ccc2[nH]c(O)c(N=Nc3nc4ccccc4s3)c2c1	nt	95	15
Cc1cc(O)c(Sc2ncn[nH]2)cc1NS(=O)(=O)c1ccc(Cl)cc1	93*	173	0
O=C1CCc2cc(S(=O)(=O)N3CCC(C(=O)Nc4nccs4)CC3)ccc2N1	-16	258	-1
COC(OC)c1nc(SCC(=O)Nc2cccc(Cl)c2)ncc1C(=O)O	99*	132	0
CCn1c(SCC(=O)N2CCN(c3ccccc3)CC2)nc2c(c1=O)SC(C)C2 (stereo not given)	68	714	-1
COC(=O)NCC(c1ccc2c(c1)OCO2)N1CCN(c2ccc(OC)cc2)CC1 (stereo not given)	91*	224	2
CCOc1ccc(N2C(=O)CSC2c2ccncc2)cc1 (stereo not given)	100*	505	-1
COCCC(=O)N1CCC(Oc2ccc(C(=O)N3C[C@H]4CC[C@H]3C4)cc2)CC1	-2	177	0
Cc1cc(C)cc(SCc2noc(C(=O)NCc3ccccc3)c2C(=O)NCc2ccccc2)c1	-4	326	-3
N#C/C(=N\Nc1cccc(C(F)(F)F)c1)C(=O)c1csc(-c2cccnc2)n1	97*	261	1
COc1cc(/C=N/NC(=O)c2cc[n+]([O-])cc2)ccc1O	99*	502	3
Cc1nnsc1-c1nnc(SCC(=O)c2ccccc2)n1C1CC1	84*	476	2
CSc1ncccc1C(=O)OCC(=O)NCc1ccccc1	-11	456	-1
SMILES	ALR H2O2 inh	T cell modulator	N-glyco inh
O=S(=O)(Nc1c(O)ccc2ccccc12)c1ccccc1	58	408	6
COc1cc2c(cc1OC)C(c1ccccc1)N(C(=O)c1ccccc1F)CC2 (stereo not given)	5	136	37*
COc1ccc(Nc2nc(C)cc(C)c2C(N)=O)cc1	28	292	4
O=C(CSCc1ccco1)c1cccs1	99*	428	-1
Cc1cc(Cl)ccc1-n1c(-c2cccnc2)n[nH]c1=S	66	341	-1
COc1ccc(S(=O)(=O)N2CCC(C(=O)NCCC(=O)Nc3ccc(Cl)cc3)CC2)cc1	-33	228	2
Cn1ccnc1SCC(=O)c1ccc(Cl)cc1	51	284	1
CCC(NS(=O)(=O)c1ccc(C)cc1)C(=O)N1CCOCCOCCOCCOCC1 (stereo not given)	-29	692	1
CCC(/C=C1\Sc2ccc(OC)cc2N1CCO)=C\c1sc2ccc(OC)cc2[n+]1CCO	9	498	-9
CCN1CCN(CCNC(=O)C2CCCN(Cc3nc(-c4cccc(Cl)c4)oc3C)C2)CC1 (stereo not given)	-9	61	-3
CCN(CC)c1ccc(NC(=O)COC(=O)C23CCC(=O)N2c2ccccc2S3)cc1 (stereo not given)	97*	153	-1
CC1C(=O)NN=C1C(=O)N/N=C/c1ccco1 (stereo not given)	70	422	0
Cc1cc(=O)[nH]c2sc(C(=O)N3c4ccccc4CC3C)c(N)c12 (stereo not given)	98*	329	0
COC(=O)CSc1nc(N2CCOCC2)c2c(c1C#N)CC(C)(C)N(C)C2	95*	132	-1
O=C(N/N=C/c1ccncc1)c1cccc(N/N=C/c2ccncc2)c1	96*	116	-1
Nc1cc(S(=O)(=O)Nc2cc(Cl)ccc2Cl)ccc1N1CCOCC1	13	386	0
Cc1cc(C)n(CCC(=O)N2CCCC(Nc3ccc(F)cc3)C2)n1 (stereo not given)	98*	431	-1
CC(C)CCNC(=O)[C@H](Cc1ccccc1)N1Cc2ccccc2C1=O	nt	177	-1
CC1=C(CC/C(C)=N/NC(N)=S)C(C)(C)CCC1	18	273	3
COc1ccc(NC(=O)CN2C(=O)CC(C)S(=O)(=O)c3ccccc32)cc1 (stereo not given)	-24	409	-1
COC(=O)Cc1ccc(N(Cc2ccccc2F)S(=O)(=O)c2ccc(C)cc2)cc1	-4	326	-1
O=C(NC1CCN(S(=O)(=O)c2ccccc2C(F)(F)F)CC1)c1ccco1	4	232	2
COc1ccccc1CNC(=O)COC(=O)C1CCN(S(=O)(=O)c2ccc(C)c(C)c2)CC1	-7	582	-1
CC1(C2CC2)NC(=O)N(CC(=O)Nc2ccc(F)cc2F)C1=O (stereo not given)	-2	348	5
COCCNC(=O)C1(C)CCCN(C(=O)c2ccc(C(F)(F)F)cc2)C1 (stereo not given)	nt	nt	4
SMILES	ALR H2O2 inh	T cell modulator	N-glyco inh
CC(C)C(=O)NCCSc1c[nH]c2ccccc12	99*	390	2
COc1ccc(/C=N/N2CCN(C)CC2)cc1O	99*	320	2
COc1ccccc1C=NN=Cc1ccccc1OC	nt	nt	3
CC1CCN(C(=O)COc2ccc(S(=O)(=O)N3CCOCC3)cc2)CC1	7	266	1
N#Cc1c(-c2ccco2)nc(SCC(=O)Nc2ccc(S(N)(=O)=O)cc2)[nH]c1=O	-10	562	nt
O=C(Nc1nnc(C2=COCCO2)o1)c1ccc(S(=O)(=O)N2CCOCC2)cc1	7	0	-1
COc1cccc(NC(=S)NCCN2CCOCC2)c1	-7	474	-1
Cc1nnc(SCc2ccc(Cl)c(Cl)c2)s1	-7	338	0
COc1ccc(-n2cnc3cc(NCc4cccs4)ccc32)cc1	95*	267	2

From PubChem BioAssay
